Data reported in ChEMBL document CHEMBL5724801, “EUbOPEN Chemogenomics Library - Multiplex” (2024).
“And” between values parts separate entries of the source, which are not always exact repeats. Equal entries are not always repeated.

What was measured:
Fibroblast = assay: Multiplex assay against human fibroblast; type: toxicity, cell-based
Procedure, shortened: (§1)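 Cells were classed with CellPathfinder machine-learning gating, first as Hoechst high-intensity objects or normal cells, then (normal cells) as healthy, pyknosed or fragmented nuclei, and finally (pyknosed cells) as mitotic or apoptotic. Staining of live cells at seeding used Hoechst33342, BioTracker Green Microtubule Cytoskeleton Dye, MitoTracker Red and Annexin V Alexa Fluor 680, with imaging on a CQ1 microscope at 37°C and 5% CO2 after compound addition. Tubulin, mitochondrial-mass and membrane-permeability phenotypes are per cents of healthy-nucleus cells.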

HEK-293T = assay: Multiplex assay against HEK293T; type: toxicity, cell-based; conditions: human; procedure, shortened: as §1
[1] = 12 h, 1 µM, compound concentration 1 uM
[2] = 12 h, 10 µM, compound concentration 10 uM
[3] = 24 h, 1 µM, compound concentration 1 uM
[4] = 24 h, 10 µM, compound concentration 10 uM
[5] = 48 h, 1 µM, compound concentration 1 uM
[6] = 48 h, 10 µM, compound concentration 10 uM

Question: How did the “Population Apoptotic (%)” value (Fibroblast; [1]) turn out when `S=C(NCCCc1c[nH]cn1)NCCCN(Cc1ccc(Cl)c(Cl)c1)c1ccc(Br)cn1` was run?
Answer: The value was 40% and 31%.

Question: What about the “Population Fragmented Nuclei (%)” value (Fibroblast; [1]) of the same compound?
Answer: The value was 13% and 30%.

Question: And the “Population Healthy Nuclei (%)” value (Fibroblast; [1])?
Answer: The value was 71% and 50%.

Question: What about the “Population Hoechst High Intensity Objects (%)” value (Fibroblast; [1]) of the same compound?
Answer: The value was 5% and 4%.

Question: What about the “Population Membrane Permeable-Phenotype (%)” value (Fibroblast; [1]) of the same compound?
Answer: The value was 1% and 5%.

Question: What about the “Population Mitochondria Different-Phenotype (%)” value (Fibroblast; [1]) of the same compound?
Answer: The value was 5% and 6%.

Question: And the “Population Mitotic Cells (%)” value (Fibroblast; [1])?
Answer: The value was 60% and 68%.

Question: And the “Population Normal (%)” value (Fibroblast; [1])?
Answer: Its value is 94% and 95%.

Question: And the “Population Pyknosed Nuclei (%)” value (Fibroblast; [1])?
Answer: Its value is 14% and 18%.

Question: What about the “Population Tubulin-Different-Phenotype (%)” value (Fibroblast; [1]) of the same compound?
Answer: Its value is 26% and 37%.

Question: What about the “Total Cell Count” value (Fibroblast; [1]) of the same compound?
Answer: Its value is 142 and 181.

Question: And the “Population Apoptotic (%)” value (Fibroblast; [2])?
Answer: Its value is 47% and 52%.

Question: What about the “Population Fragmented Nuclei (%)” value (Fibroblast; [2]) of the same compound?
Answer: The value was 27% and 34%.

Question: What about the “Population Healthy Nuclei (%)” value (Fibroblast; [2]) of the same compound?
Answer: The value was 56% and 53%.

Question: And the “Population Hoechst High Intensity Objects (%)” value (Fibroblast; [2])?
Answer: Its value is 3% and 5%.

Question: What about the “Population Membrane Permeable-Phenotype (%)” value (Fibroblast; [2]) of the same compound?
Answer: Its value is 0%.

Question: What about the “Population Mitochondria Different-Phenotype (%)” value (Fibroblast; [2]) of the same compound?
Answer: The value was 15% and 10%.

Question: And the “Population Mitotic Cells (%)” value (Fibroblast; [2])?
Answer: Its value is 52% and 47%.

Question: What about the “Population Normal (%)” value (Fibroblast; [2]) of the same compound?
Answer: The value was 96% and 94%.

Question: What about the “Population Pyknosed Nuclei (%)” value (Fibroblast; [2]) of the same compound?
Answer: Its value is 16% and 12%.

Question: And the “Population Tubulin-Different-Phenotype (%)” value (Fibroblast; [2])?
Answer: The value was 89%.

Question: What about the “Total Cell Count” value (Fibroblast; [2]) of the same compound?
Answer: The value was 220 and 279.

Question: And the “Population Apoptotic (%)” value (Fibroblast; [3])?
Answer: The value was 69% and 23%.

Question: What about the “Population Fragmented Nuclei (%)” value (Fibroblast; [3]) of the same compound?
Answer: The value was 15% and 30%.

Question: And the “Population Healthy Nuclei (%)” value (Fibroblast; [3])?
Answer: The value was 74% and 57%.

Question: What about the “Population Hoechst High Intensity Objects (%)” value (Fibroblast; [3]) of the same compound?
Answer: The value was 4% and 1%.

Question: And the “Population Membrane Permeable-Phenotype (%)” value (Fibroblast; [3])?
Answer: Its value is 2%.

Question: What about the “Population Mitochondria Different-Phenotype (%)” value (Fibroblast; [3]) of the same compound?
Answer: The value was 2% and 6%.

Question: And the “Population Mitotic Cells (%)” value (Fibroblast; [3])?
Answer: The value was 30% and 76%.

Question: What about the “Population Normal (%)” value (Fibroblast; [3]) of the same compound?
Answer: Its value is 95% and 98%.

Question: And the “Population Pyknosed Nuclei (%)” value (Fibroblast; [3])?
Answer: The value was 9% and 11%.

Question: And the “Population Tubulin-Different-Phenotype (%)” value (Fibroblast; [3])?
Answer: The value was 28% and 42%.

Question: What about the “Total Cell Count” value (Fibroblast; [3]) of the same compound?
Answer: The value was 137 and 183.

Question: And the “Population Apoptotic (%)” value (Fibroblast; [4])?
Answer: The value was 66% and 61%.

Question: And the “Population Fragmented Nuclei (%)” value (Fibroblast; [4])?
Answer: Its value is 22% and 27%.

Question: And the “Population Healthy Nuclei (%)” value (Fibroblast; [4])?
Answer: Its value is 61% and 59%.

Question: What about the “Population Hoechst High Intensity Objects (%)” value (Fibroblast; [4]) of the same compound?
Answer: The value was 1% and 4%.

Question: And the “Population Membrane Permeable-Phenotype (%)” value (Fibroblast; [4])?
Answer: Its value is 0% and 2%.

Question: What about the “Population Mitochondria Different-Phenotype (%)” value (Fibroblast; [4]) of the same compound?
Answer: The value was 19% and 7%.

Question: And the “Population Mitotic Cells (%)” value (Fibroblast; [4])?
Answer: Its value is 33% and 38%.

Question: And the “Population Normal (%)” value (Fibroblast; [4])?
Answer: Its value is 98% and 95%.

Question: And the “Population Pyknosed Nuclei (%)” value (Fibroblast; [4])?
Answer: Its value is 15% and 13%.

Question: And the “Population Tubulin-Different-Phenotype (%)” value (Fibroblast; [4])?
Answer: Its value is 93% and 95%.

Question: What about the “Total Cell Count” value (Fibroblast; [4]) of the same compound?
Answer: Its value is 214 and 248.

Question: What about the “Population Apoptotic (%)” value (Fibroblast; [5]) of the same compound?
Answer: The value was 75% and 35%.

Question: What about the “Population Fragmented Nuclei (%)” value (Fibroblast; [5]) of the same compound?
Answer: The value was 27% and 30%.

Question: What about the “Population Healthy Nuclei (%)” value (Fibroblast; [5]) of the same compound?
Answer: The value was 67% and 59%.

Question: And the “Population Hoechst High Intensity Objects (%)” value (Fibroblast; [5])?
Answer: The value was 3% and 4%.

Question: And the “Population Membrane Permeable-Phenotype (%)” value (Fibroblast; [5])?
Answer: Its value is 0% and 5%.

Question: What about the “Population Mitochondria Different-Phenotype (%)” value (Fibroblast; [5]) of the same compound?
Answer: Its value is 0% and 3%.

Question: What about the “Population Mitotic Cells (%)” value (Fibroblast; [5]) of the same compound?
Answer: Its value is 25% and 64%.

Question: What about the “Population Normal (%)” value (Fibroblast; [5]) of the same compound?
Answer: The value was 96% and 95%.

Question: And the “Population Pyknosed Nuclei (%)” value (Fibroblast; [5])?
Answer: The value was 5% and 10%.

Question: And the “Population Tubulin-Different-Phenotype (%)” value (Fibroblast; [5])?
Answer: The value was 24% and 36%.

Question: And the “Total Cell Count” value (Fibroblast; [5])?
Answer: The value was 156 and 178.

Question: What about the “Population Apoptotic (%)” value (Fibroblast; [6]) of the same compound?
Answer: Its value is 62% and 63%.

Question: And the “Population Fragmented Nuclei (%)” value (Fibroblast; [6])?
Answer: Its value is 27% and 31%.

Question: What about the “Population Healthy Nuclei (%)” value (Fibroblast; [6]) of the same compound?
Answer: Its value is 59% and 60%.

Question: What about the “Population Hoechst High Intensity Objects (%)” value (Fibroblast; [6]) of the same compound?
Answer: The value was 6% and 5%.

Question: And the “Population Membrane Permeable-Phenotype (%)” value (Fibroblast; [6])?
Answer: The value was 0%.

Question: And the “Population Mitochondria Different-Phenotype (%)” value (Fibroblast; [6])?
Answer: Its value is 7% and 1%.

Question: And the “Population Mitotic Cells (%)” value (Fibroblast; [6])?
Answer: Its value is 37% and 36%.

Question: What about the “Population Normal (%)” value (Fibroblast; [6]) of the same compound?
Answer: Its value is 93% and 94%.

Question: And the “Population Pyknosed Nuclei (%)” value (Fibroblast; [6])?
Answer: The value was 12% and 7%.

Question: And the “Population Tubulin-Different-Phenotype (%)” value (Fibroblast; [6])?
Answer: The value was 91% and 86%.

Question: And the “Total Cell Count” value (Fibroblast; [6])?
Answer: Its value is 230 and 293.

Question: What about the “Population Apoptotic (%)” value (HEK-293T; [1]) of the same compound?
Answer: Its value is 39% and 53%.

Question: And the “Population Fragmented Nuclei (%)” value (HEK-293T; [1])?
Answer: The value was 8% and 5%.

Question: And the “Population Healthy Nuclei (%)” value (HEK-293T; [1])?
Answer: Its value is 78% and 79%.

Question: What about the “Population Hoechst High Intensity Objects (%)” value (HEK-293T; [1]) of the same compound?
Answer: The value was 17% and 6%.

Question: And the “Population Membrane Permeable-Phenotype (%)” value (HEK-293T; [1])?
Answer: Its value is 0%.

Question: And the “Population Mitochondria Different-Phenotype (%)” value (HEK-293T; [1])?
Answer: Its value is 50% and 58%.

Question: And the “Population Mitotic Cells (%)” value (HEK-293T; [1])?
Answer: The value was 60% and 46%.

Question: What about the “Population Normal (%)” value (HEK-293T; [1]) of the same compound?
Answer: Its value is 82% and 93%.

Question: And the “Population Pyknosed Nuclei (%)” value (HEK-293T; [1])?
Answer: Its value is 13% and 14%.

Question: And the “Population Tubulin-Different-Phenotype (%)” value (HEK-293T; [1])?
Answer: The value was 36% and 35%.

Question: And the “Total Cell Count” value (HEK-293T; [1])?
Answer: Its value is 378 and 294.

Question: And the “Population Apoptotic (%)” value (HEK-293T; [2])?
Answer: The value was 90% and 77%.

Question: And the “Population Fragmented Nuclei (%)” value (HEK-293T; [2])?
Answer: The value was 4% and 8%.

Question: And the “Population Healthy Nuclei (%)” value (HEK-293T; [2])?
Answer: The value was 57% and 71%.

Question: What about the “Population Hoechst High Intensity Objects (%)” value (HEK-293T; [2]) of the same compound?
Answer: Its value is 33% and 19%.

Question: What about the “Population Membrane Permeable-Phenotype (%)” value (HEK-293T; [2]) of the same compound?
Answer: Its value is 0%.

Question: What about the “Population Mitochondria Different-Phenotype (%)” value (HEK-293T; [2]) of the same compound?
Answer: Its value is 77% and 84%.

Question: What about the “Population Mitotic Cells (%)” value (HEK-293T; [2]) of the same compound?
Answer: Its value is 9% and 22%.

Question: What about the “Population Normal (%)” value (HEK-293T; [2]) of the same compound?
Answer: The value was 66% and 80%.

Question: And the “Population Pyknosed Nuclei (%)” value (HEK-293T; [2])?
Answer: The value was 38% and 19%.

Question: And the “Population Tubulin-Different-Phenotype (%)” value (HEK-293T; [2])?
Answer: The value was 78%.

Question: What about the “Total Cell Count” value (HEK-293T; [2]) of the same compound?
Answer: Its value is 242 and 229.

Question: And the “Population Apoptotic (%)” value (HEK-293T; [3])?
Answer: Its value is 39% and 41%.

Question: What about the “Population Fragmented Nuclei (%)” value (HEK-293T; [3]) of the same compound?
Answer: The value was 10% and 9%.

Question: What about the “Population Healthy Nuclei (%)” value (HEK-293T; [3]) of the same compound?
Answer: The value was 73% and 81%.

Question: And the “Population Hoechst High Intensity Objects (%)” value (HEK-293T; [3])?
Answer: The value was 22% and 13%.

Question: What about the “Population Membrane Permeable-Phenotype (%)” value (HEK-293T; [3]) of the same compound?
Answer: Its value is 0%.

Question: What about the “Population Mitochondria Different-Phenotype (%)” value (HEK-293T; [3]) of the same compound?
Answer: The value was 45% and 48%.

Question: What about the “Population Mitotic Cells (%)” value (HEK-293T; [3]) of the same compound?
Answer: The value was 60% and 58%.

Question: And the “Population Normal (%)” value (HEK-293T; [3])?
Answer: The value was 77% and 86%.

Question: What about the “Population Pyknosed Nuclei (%)” value (HEK-293T; [3]) of the same compound?
Answer: Its value is 16% and 9%.

Question: And the “Population Tubulin-Different-Phenotype (%)” value (HEK-293T; [3])?
Answer: Its value is 32%.

Question: What about the “Total Cell Count” value (HEK-293T; [3]) of the same compound?
Answer: Its value is 326 and 301.
